Assay outcomes as filed in PubChem.
Runt-CBFb FRET: Runt domain-CBFb interaction inhibition. Cerulean-Runt/Venus-CBFb FRET ratio 530/480, 1 h. AID 1496. 220,000 compounds, 0.46% hits. inhibition, % at 20 µM. Q01196+Q13951;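 active = inhibition over about 50% at 20 µM in the single-dose screen, limit read from the data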;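 also: 0% = DMSO wells and 100% = excess unlabeled CBFb competitor control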
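Assay system: Cerulean-tagged RUNX1 Runt domain (FRET donor) fusion protein / Amount: 100 nM each of Venus-CBFb and Cerulean-Runt domain / Medium: Tris buffer pH 7.5 with salts and BSA / Also added: Venus-CBFb 100 nM / Schedule: 1 h complex formation plus 1 h compound treatment, room temperature / Signal: FRET fluorescence / Read-out: loss of energy transfer signal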
PHOSPHO1 block: inhibitors of human PHOSPHO1 phosphatase | 290,000 compounds, 1.1% hits | recombinant PHOSPHO1, absorbance phosphatase assay | Q8TCT1 | inhibition, % at 13.3 µM; in the data active = inhibition above about 60%
Target sequence (Q8TCT1 whole entry, looked up): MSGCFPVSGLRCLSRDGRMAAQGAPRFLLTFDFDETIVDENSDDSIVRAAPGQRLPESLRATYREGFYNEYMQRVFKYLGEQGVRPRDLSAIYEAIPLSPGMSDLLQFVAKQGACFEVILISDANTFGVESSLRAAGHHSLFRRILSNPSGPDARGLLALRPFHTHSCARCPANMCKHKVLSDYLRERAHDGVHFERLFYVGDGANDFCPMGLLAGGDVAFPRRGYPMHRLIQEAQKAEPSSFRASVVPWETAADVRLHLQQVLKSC
Wee1 degr inh: human Wee1 degradation inhibition, primary screen | P30291 | HeLa Luc-Wee1K328M stability, luciferase luminescence; 100% = proteasome inhibitor MG132 effect | reporter increase, % at 5 µM | 220,000 compounds, 1.2% hits | AID 1321;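 active = activation above the mean of all tested compounds plus 3 SD, set per screening run, cut at about 8.8% in these data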;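 also: cells exposed to compound for 20 h before luminescence read; 0% = DMSO alone and 100% = MG132 at 30 µM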
RanGTP-Impb inh: inhibitors of RanGTP-importin-beta interaction, primary screen, biochemical, FRET, CFP-Ran, YFP-importin-beta, homogeneous; cell-free CFP-Ran/YFP-importin-beta FRET ratio; inhibition, % (no concentration beside the values); 300,000 compounds, 1.1% hits; AID 2216;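 active = more than half of the replicate wells show a fall in the fluorescence ratio signal beyond about 16%, limit read from the data, passing the limit was not always enough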;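 also: 0% = DMSO wells and 100% = Ran loaded with GDP instead of GTP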
Runt-SMMHC FRET: Runt domain-CBFb-SMMHC interaction inhibition; Q01196+Q13951; Cerulean-Runt/Venus-CBFb-SMMHC FRET ratio 530/480, 1 h; inhibition, % at 20 µM; 220,000 compounds, 0.74% hits; AID 1434;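 active = mean inhibition across duplicate retests at 20 µM reaching about 50%, limit read from the data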;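 also: 0% = DMSO wells and 100% = wells with excess untagged CBFb-SMMHC; inhibitors lower the FRET ratio by blocking Runt binding to CBFb-SMMHC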
HMGR II inh: blocks class II HMG-CoA reductase of Enterococcus faecalis; inhibition, % at 10 µM; 190,000 compounds, 0.41% hits; purified E. faecalis HMGR, NADPH absorbance 340 nm kinetic;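 active = inhibition above a set limit, the median over all tested compounds plus 3 SD, cut at about 9.5% in these data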;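 also: enzyme runs in reverse so mevalonate oxidation gives rising NADPH absorbance; 0% = complete reaction with DMSO and 100% = background rate lacking mevalonate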
Active calls of the source: *. This is a sample that favours compounds with a hit; in the whole collection about 3.4% have one here.

Results for CC(C)c1ccc(C(=O)CSc2ncn[nH]2)cc1 ?
Runt-CBFb FRET: 1.8; PHOSPHO1 block: 100.2*; Wee1 degr inh: -2.5; RanGTP-Impb inh: -2.9; Runt-SMMHC FRET: -37.0; HMGR II inh: -8.4

How did NC(=S)N/N=C/c1cccc(O)c1O do in these assays?
Runt-CBFb FRET: 2.2; PHOSPHO1 block: -56.0; Wee1 degr inh: 1.4; RanGTP-Impb inh: 1.5; Runt-SMMHC FRET: -9.2; HMGR II inh: 1.4

What do the screens show for `O=c1oc2ccccc2cc1-c1nc2c(s1)CCc1ccccc1-2`?
Runt-CBFb FRET: 30.5; PHOSPHO1 block: 5.7; Wee1 degr inh: 5.6; RanGTP-Impb inh: 3.5; Runt-SMMHC FRET: 5.7; HMGR II inh: 3.4

How did O=C1CCCCN1CCC(=O)N1CCCC(N2CCN(c3ccccc3)CC2)C1 (stereo unspecified) do in these assays?
PHOSPHO1 block: 75.4*; RanGTP-Impb inh: 0.3

Results for C#CCNC(=O)C1=C[C@H](C2CC2)C[C@H](OCCCCO)O1 ?
Runt-CBFb FRET: -1.6; PHOSPHO1 block: 0.8; Wee1 degr inh: -0.7; RanGTP-Impb inh: 2.1; Runt-SMMHC FRET: 1.3; HMGR II inh: 0.5

Results for C/C(=N\NC(=O)CNC(=O)c1cccs1)c1ccc(Cl)c(Cl)c1 ?
PHOSPHO1 block: 18.5; RanGTP-Impb inh: -2.7

How did O=C(Nc1ccccc1)N1CCc2ccccc2C1 do in these assays?
Runt-CBFb FRET: -0.3; PHOSPHO1 block: 0.5; Wee1 degr inh: -0.8; RanGTP-Impb inh: -3.7; Runt-SMMHC FRET: -48.4; HMGR II inh: -0.9

What do the screens show for `Fc1ccc(CNc2nc(-c3ccco3)cc(C(F)(F)F)n2)cc1`?
Runt-CBFb FRET: 6.3; PHOSPHO1 block: 15.0; Wee1 degr inh: 0.8; RanGTP-Impb inh: 58.2*; Runt-SMMHC FRET: -16.7; HMGR II inh: -4.2

How did COc1cccc(C(=O)N=c2sc3c(C)ccc(OC)c3n2C)c1 do in these assays?
Runt-CBFb FRET: -0.1; PHOSPHO1 block: -22.1; RanGTP-Impb inh: 1.9; Runt-SMMHC FRET: -1.2; HMGR II inh: 1.6

How did Cc1ccsc1C1Nc2ccccc2C(=O)N1O (stereo unspecified) do in these assays?
Runt-CBFb FRET: -0.4; PHOSPHO1 block: -5.0; Wee1 degr inh: 9.0*; RanGTP-Impb inh: -2.7; Runt-SMMHC FRET: -4.5; HMGR II inh: -2.5

What do the screens show for `CCCC(=O)Nc1c(-c2ccc(OC)cc2)c(=O)c2ccccc2n1C`?
Runt-CBFb FRET: -0.4; PHOSPHO1 block: 26.2; Wee1 degr inh: 1.2; RanGTP-Impb inh: 4.2; Runt-SMMHC FRET: -6.4; HMGR II inh: -6.8

What do the screens show for `CN(Cc1cc2ccccc2[nH]c1=O)S(=O)(=O)c1ccccc1`?
Runt-CBFb FRET: 0.2; PHOSPHO1 block: -15.6; Wee1 degr inh: 7.3; RanGTP-Impb inh: 0.7; Runt-SMMHC FRET: 2.7; HMGR II inh: -3.7

How did CO/N=C/C1C(=O)NN=C1c1ccccc1 (stereo unspecified) do in these assays?
Runt-CBFb FRET: 1.3; PHOSPHO1 block: 15.0; Wee1 degr inh: -0.1; RanGTP-Impb inh: -2.3; Runt-SMMHC FRET: -4.1; HMGR II inh: -3.9

What do the screens show for `O=C(O)CCNC(=O)c1ccc(N=Nc2ccc(O)c(C(=O)O)c2)cc1`?
RanGTP-Impb inh: 3.5

What do the screens show for `CC(C)(C)NC(=O)CSc1nc2ccccc2c(=O)[nH]1`?
Runt-CBFb FRET: 2.1; PHOSPHO1 block: 43.2; Wee1 degr inh: 9.6*; RanGTP-Impb inh: -0.9; Runt-SMMHC FRET: 3.8

Results for COc1cc(OC)cc(C(=O)Oc2c(CN3CCOCC3)cc(Cl)c3cccnc23)c1 ?
Runt-CBFb FRET: -1.7; PHOSPHO1 block: 24.4; Wee1 degr inh: 1.2; RanGTP-Impb inh: inconclusive; Runt-SMMHC FRET: 0.6

Results for COc1ccc(C2=CC3=C(Br)C(=O)C(C)(OC(=O)C4CCCC4)C(=O)C3=CO2)cc1 (stereo unspecified) ?
Runt-CBFb FRET: 63.6*; PHOSPHO1 block: 13.3; RanGTP-Impb inh: -5.0; Runt-SMMHC FRET: 18.4

How did CCOc1ccc(S(=O)(=O)N2CCN(CC)CC2)cc1NC(=O)c1ccccc1F do in these assays?
PHOSPHO1 block: 31.9; RanGTP-Impb inh: -2.4

Results for O=C1c2ccccc2C(=O)N1CCSc1ncn[nH]1 ?
Runt-CBFb FRET: 1.0; PHOSPHO1 block: 7.8; Wee1 degr inh: -1.0; RanGTP-Impb inh: 0.9; Runt-SMMHC FRET: -5.8; HMGR II inh: -10.8

Results for CCOC(=O)c1csc(NC(=O)C2=COCCO2)n1 ?
PHOSPHO1 block: 70.6*; RanGTP-Impb inh: -3.0

How did Nc1nc2c(s1)C(=O)CC(c1ccccc1)C2 (stereo unspecified) do in these assays?
Runt-CBFb FRET: 14.9; PHOSPHO1 block: 60.1*; Wee1 degr inh: -0.3; RanGTP-Impb inh: 7.1; Runt-SMMHC FRET: 16.2; HMGR II inh: -2.9

Results for COc1ccc(CN2CCC(N3CCC(C(=O)N4CCOCC4)CC3)CC2)c(F)c1 ?
Runt-CBFb FRET: -0.3; PHOSPHO1 block: 49.8; Wee1 degr inh: 0.6; RanGTP-Impb inh: 5.7; Runt-SMMHC FRET: -3.2; HMGR II inh: -9.0

What do the screens show for `COCCn1c(SCC(=O)NCc2ccc3c(c2)OCO3)nnc1-c1c[nH]c2ccccc12`?
Runt-CBFb FRET: -1.8; PHOSPHO1 block: 5.1; Wee1 degr inh: 1.9; RanGTP-Impb inh: 1.2; Runt-SMMHC FRET: 0.9; HMGR II inh: -2.2

Results for Cc1oc(/N=C/c2ccc(O)cc2O)c(C#N)c1C ?
Runt-CBFb FRET: 78.3*; PHOSPHO1 block: 3.3; Wee1 degr inh: -0.8; RanGTP-Impb inh: 81.7*; Runt-SMMHC FRET: 90.0*; HMGR II inh: 2.6

How did N=c1oc2cc(O)ccc2cc1C(=O)Nc1ccc(F)cc1 do in these assays?
PHOSPHO1 block: 20.3; RanGTP-Impb inh: 170.9*

Results for CC(C)(O)C#Cc1ccc(CN2CCN(Cc3ccccc3)C(CCO)C2)s1 (stereo unspecified) ?
Runt-CBFb FRET: 2.1; PHOSPHO1 block: 45.5; Wee1 degr inh: 2.7; RanGTP-Impb inh: -0.3; Runt-SMMHC FRET: -2.0; HMGR II inh: 3.1

What do the screens show for `Cc1ccc(NC(=O)CSc2nnc(-c3ccco3)c(-c3ccco3)n2)cc1`?
Runt-CBFb FRET: 14.0; PHOSPHO1 block: 60.2*; Wee1 degr inh: 0.9; RanGTP-Impb inh: -1.4; Runt-SMMHC FRET: -13.2; HMGR II inh: -8.3

Results for N#C/C(=C/c1ccc(N2CCCCCC2)o1)c1ccc(F)cc1 ?
Wee1 degr inh: 3.7; RanGTP-Impb inh: 26.8*; HMGR II inh: -7.3

Results for Cn1c(/C(C#N)=C/c2ccc(O)cc2)nc2ccccc21 ?
Runt-CBFb FRET: 12.7; PHOSPHO1 block: 3.8; Wee1 degr inh: 2.9; RanGTP-Impb inh: 28.2*; Runt-SMMHC FRET: -2.8

Results for COC(=O)c1sc(S(=O)(=O)Nc2ccc(C)c(C)c2)c(C(=O)OC)c1C ?
Runt-CBFb FRET: 0.1; PHOSPHO1 block: 5.7; Wee1 degr inh: 2.2; RanGTP-Impb inh: 5.7; Runt-SMMHC FRET: 0.0; HMGR II inh: 0.8

How did O=c1[nH]c(CSc2nnc(-c3ccncc3)n2Cc2ccco2)nc2ccccc12 do in these assays?
Runt-CBFb FRET: 2.7; PHOSPHO1 block: 29.0; Wee1 degr inh: -2.2; RanGTP-Impb inh: -0.4; Runt-SMMHC FRET: 3.8; HMGR II inh: -3.2

How did CCn1c(-c2cccnc2)n[nH]c1=S do in these assays?
Runt-CBFb FRET: 6.4; PHOSPHO1 block: 13.4; Wee1 degr inh: 0.4; RanGTP-Impb inh: 5.1; Runt-SMMHC FRET: 2.1; HMGR II inh: -4.3
